This note sets out measurements from ChEMBL document CHEMBL3769376, “Discovery of I-BRD9, a Selective Cell Active Chemical Probe for Bromodomain Containing Protein 9 Inhibition” (J Med Chem, 2016).

Molecules are shown by their SMILES. pIC50: −log10 of the molar value. In brackets after ≈: the same amount, converted by molar mass. Activity calls are given as the source filed them. No cut-off for these calls is given here.

The target of series [1] is Bromodomain-containing protein 3 (Homo sapiens, UniProt Q15059). Description: Inhibition of BRD3 in human HUT78 cells incubated for 45 mins by chemoproteomic competition binding assay. The format is cell-based. Summed up:
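Nuclear and tight-chromatin extracts were prepared from HuT78 cells grown in spinner flasks. Compound was spiked into the mixed extracts at a range of doses and incubated for 45 min at 4 °C. Extracts were then incubated with sepharose beads derivatised with 2.0 mM of an amine-bearing bromodomain ligand. Beads were washed with 0.2% NP-40 lysis buffer and eluted in SDS/DTT. BRD3 was read out by Western blot.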

Series [2] addresses Voltage-gated inwardly rectifying potassium channel KCNH2 (Homo sapiens, UniProt Q12809). Description: Inhibition of human ERG channel at <5 uM by electrophysiology.
Series [3] can be described thus: Permeability of the compound by PAMPA. Type of series: ADME. The settings on record: read-out: permeability.
A short description of series [4]: Aqueous solubility of the compound in PBS at pH 7.4 by chemiluminescent nitrogen detection method. The format is physicochemical. Put shortly:
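A 10 mM DMSO stock was precipitated into pH7.4 phosphate buffered saline at 5% DMSO. Dissolved compound was quantified by chemiluminescent nitrogen detection.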

The species entered for series [5] is Homo sapiens. Put plainly: Agonist activity at human GABA-A receptor at <5 uM by electrophysiology.
The species entered for series [6] is Homo sapiens. Put plainly: Antagonist activity at human GABA-A receptor at <5 uM by electrophysiology.
In series [7] the target is Beta-2 adrenergic receptor (Homo sapiens) (UniProt P07550). Put plainly: Agonist activity at human beta-2 adrenergic receptor at <5 uM by TR-FRET assay. (Time-resolved FRET reads energy transfer from a long-lived donor to a nearby acceptor.)
The target in series [8] is D(1A) dopamine receptor (Homo sapiens) (UniProt P21728). Description: Antagonist activity at human D1 dopamine receptor at <5 uM by TR-FRET assay.
Series [9] concerns the target D(2) dopamine receptor (Homo sapiens) (UniProt P14416). Description: Antagonist activity at human D2 dopamine receptor at <5 uM by scintillation proximity assay. In general terms: Scintillation proximity formats need no separation of bound from free tracer.
Series [10] deals with Histamine H1 receptor (Homo sapiens) (UniProt P35367). Put plainly: Antagonist activity at human histamine H1 receptor assessed as change in intracellular calcium level at <5 uM by fluorescence assay. Type of series: functional, cell-based. On the technique in general: Calcium assays in cells follow changes in intracellular calcium, usually with a dye or a luminescent sensor.

For series [11], the target named is Muscarinic acetylcholine receptor M1 (Homo sapiens) (UniProt P11229). Put plainly: Agonist activity at human muscarinic 1 receptor assessed as change in intracellular calcium level at <5 uM by fluorescence assay. Type of series: functional, cell-based.
The target in series [12] is Muscarinic acetylcholine receptor M2 (Homo sapiens) (UniProt P08172). Put plainly: Agonist activity at human muscarinic 2 receptor assessed as change in intracellular calcium level at <5 uM by fluorescence assay. The format is functional, cell-based.
Series [13] concerns the target Mu-type opioid receptor (Homo sapiens) (UniProt P35372). Put plainly: Agonist activity at human mu opiod receptor at <5 uM by scintillation proximity assay.
The target of series [14] is 5-hydroxytryptamine receptor 1B (Homo sapiens) (UniProt P28222). Description: Antagonist activity at human 5HT1B receptor at <5 uM by scintillation proximity assay.
In series [15] the target is 5-hydroxytryptamine receptor 2C (Homo sapiens) (UniProt P28335). Put plainly: Agonist activity at human 5HT2C receptor assessed as change in intracellular calcium level at <5 uM by fluorescence assay. The format is functional, cell-based.
Series [16] has the same target. Put plainly: Antagonist activity at human 5HT2C receptor assessed as change in intracellular calcium level at <5 uM by fluorescence assay. Type of series: functional, cell-based.
The target of series [17] is 5-hydroxytryptamine receptor 3A (Homo sapiens) (UniProt P46098). Put plainly: Agonist activity at human 5HT3 receptor assessed as change in intracellular calcium level at <5 uM by fluorescence assay. Type of series: cell-based.
The target in series [18] is Substance-P receptor (Homo sapiens) (UniProt P25103). Description: Antagonist activity at human NK1 receptor assessed as change in intracellular calcium level at <5 uM by fluorescence assay. The format is functional, cell-based.
In series [19] the target is Sodium-dependent noradrenaline transporter (Homo sapiens) (UniProt P23975). Put plainly: Antagonist activity at human NE transporter at <5 uM by scintillation proximity assay.
Series [20] deals with Sodium-dependent serotonin transporter (Homo sapiens) (UniProt P31645). Description: Antagonist activity at human SERT transporter at <5 uM by scintillation proximity assay.
The target in series [21] is 3',5'-cyclic-AMP phosphodiesterase 4B (Homo sapiens) (UniProt Q07343). Put plainly: Inhibition of human PDE4B at <5 uM by luminescence assay.
Series [22] has as its target T1, Bromodomain-containing protein 9 (Homo sapiens) (UniProt Q9H8M2).
T1 sequence (whole entry): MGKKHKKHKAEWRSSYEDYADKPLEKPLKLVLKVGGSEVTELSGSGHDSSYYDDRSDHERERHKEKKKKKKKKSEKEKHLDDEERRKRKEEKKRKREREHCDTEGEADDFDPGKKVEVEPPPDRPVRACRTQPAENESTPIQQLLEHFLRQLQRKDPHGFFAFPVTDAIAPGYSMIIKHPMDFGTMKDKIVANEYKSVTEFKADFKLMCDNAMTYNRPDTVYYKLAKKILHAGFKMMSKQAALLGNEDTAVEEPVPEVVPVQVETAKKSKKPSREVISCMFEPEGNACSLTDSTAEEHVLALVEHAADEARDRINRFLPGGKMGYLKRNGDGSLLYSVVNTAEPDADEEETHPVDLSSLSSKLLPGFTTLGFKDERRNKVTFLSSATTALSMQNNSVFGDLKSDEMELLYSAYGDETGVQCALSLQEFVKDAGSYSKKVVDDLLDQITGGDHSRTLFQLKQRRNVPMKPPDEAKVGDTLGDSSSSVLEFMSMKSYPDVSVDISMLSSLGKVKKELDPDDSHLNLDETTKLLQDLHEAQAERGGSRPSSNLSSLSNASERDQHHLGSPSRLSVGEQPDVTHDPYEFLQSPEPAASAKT
As to conditions: Kasumi 1, 10 uM.

Usually pIC50 stands for the negative decadic logarithm of the IC50, by convention in mol/L. By solubility is commonly meant how much of the substance goes into solution per volume. A low value points to a poorly soluble substance.

Sequence of 5-hydroxytryptamine receptor 2C (Homo sapiens) (P28335 whole entry): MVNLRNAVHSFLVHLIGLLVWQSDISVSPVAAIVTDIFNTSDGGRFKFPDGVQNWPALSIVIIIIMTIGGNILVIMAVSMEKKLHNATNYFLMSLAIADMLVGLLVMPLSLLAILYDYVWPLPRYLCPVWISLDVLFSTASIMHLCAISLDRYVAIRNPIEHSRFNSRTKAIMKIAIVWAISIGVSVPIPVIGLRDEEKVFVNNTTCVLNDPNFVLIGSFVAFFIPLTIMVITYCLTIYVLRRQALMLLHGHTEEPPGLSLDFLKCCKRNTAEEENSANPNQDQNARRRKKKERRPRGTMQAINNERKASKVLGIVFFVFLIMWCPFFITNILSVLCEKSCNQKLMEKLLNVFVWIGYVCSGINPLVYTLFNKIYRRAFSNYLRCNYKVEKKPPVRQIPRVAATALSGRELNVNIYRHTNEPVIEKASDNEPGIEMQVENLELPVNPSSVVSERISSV
Sequence of 3',5'-cyclic-AMP phosphodiesterase 4B (Homo sapiens) (Q07343 whole entry): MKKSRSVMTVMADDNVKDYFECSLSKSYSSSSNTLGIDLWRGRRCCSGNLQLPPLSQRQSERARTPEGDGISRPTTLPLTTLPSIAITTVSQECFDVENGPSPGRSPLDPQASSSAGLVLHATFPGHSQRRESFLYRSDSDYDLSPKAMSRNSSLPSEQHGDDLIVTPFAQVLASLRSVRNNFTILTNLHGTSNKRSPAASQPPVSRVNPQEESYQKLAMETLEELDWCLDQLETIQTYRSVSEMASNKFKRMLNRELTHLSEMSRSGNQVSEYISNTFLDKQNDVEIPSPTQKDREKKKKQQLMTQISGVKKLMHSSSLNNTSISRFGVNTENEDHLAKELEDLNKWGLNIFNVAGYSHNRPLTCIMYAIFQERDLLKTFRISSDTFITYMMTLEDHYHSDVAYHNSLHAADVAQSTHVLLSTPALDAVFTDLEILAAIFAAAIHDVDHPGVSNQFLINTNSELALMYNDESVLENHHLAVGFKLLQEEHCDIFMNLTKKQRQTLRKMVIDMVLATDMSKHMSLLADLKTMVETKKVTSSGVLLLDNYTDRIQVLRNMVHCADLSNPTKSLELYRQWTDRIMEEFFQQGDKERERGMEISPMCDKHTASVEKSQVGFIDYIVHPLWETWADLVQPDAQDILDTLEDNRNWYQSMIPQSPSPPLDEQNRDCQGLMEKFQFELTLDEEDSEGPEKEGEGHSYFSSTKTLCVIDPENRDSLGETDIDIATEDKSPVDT
Sequence of D(1A) dopamine receptor (Homo sapiens) (P21728 whole entry): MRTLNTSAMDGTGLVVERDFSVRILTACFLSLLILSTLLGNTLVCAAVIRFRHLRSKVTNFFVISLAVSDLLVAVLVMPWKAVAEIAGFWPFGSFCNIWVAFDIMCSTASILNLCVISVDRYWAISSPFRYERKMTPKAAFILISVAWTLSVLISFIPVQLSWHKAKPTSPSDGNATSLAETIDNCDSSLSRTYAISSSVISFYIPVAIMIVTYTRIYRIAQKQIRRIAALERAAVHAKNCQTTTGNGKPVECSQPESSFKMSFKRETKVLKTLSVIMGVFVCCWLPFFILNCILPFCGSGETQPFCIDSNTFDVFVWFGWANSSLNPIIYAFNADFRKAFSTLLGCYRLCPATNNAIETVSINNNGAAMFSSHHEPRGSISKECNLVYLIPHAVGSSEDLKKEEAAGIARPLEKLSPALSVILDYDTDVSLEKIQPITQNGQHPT
Sequence of Histamine H1 receptor (Homo sapiens) (P35367 whole entry): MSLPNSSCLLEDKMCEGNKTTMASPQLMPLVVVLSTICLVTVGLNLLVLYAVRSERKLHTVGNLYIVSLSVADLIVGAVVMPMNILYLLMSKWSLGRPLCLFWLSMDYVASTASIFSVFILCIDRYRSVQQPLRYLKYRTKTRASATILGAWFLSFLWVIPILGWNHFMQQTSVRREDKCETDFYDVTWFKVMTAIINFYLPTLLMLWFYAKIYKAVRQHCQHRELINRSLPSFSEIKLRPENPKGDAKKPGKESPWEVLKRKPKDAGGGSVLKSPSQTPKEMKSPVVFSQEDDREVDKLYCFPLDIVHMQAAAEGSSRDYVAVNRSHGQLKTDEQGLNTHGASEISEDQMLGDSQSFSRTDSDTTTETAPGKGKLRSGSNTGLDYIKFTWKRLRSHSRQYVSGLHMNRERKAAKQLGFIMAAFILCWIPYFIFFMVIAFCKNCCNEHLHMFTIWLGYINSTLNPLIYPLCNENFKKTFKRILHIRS
Sequence of Bromodomain-containing protein 3 (Q15059 whole entry): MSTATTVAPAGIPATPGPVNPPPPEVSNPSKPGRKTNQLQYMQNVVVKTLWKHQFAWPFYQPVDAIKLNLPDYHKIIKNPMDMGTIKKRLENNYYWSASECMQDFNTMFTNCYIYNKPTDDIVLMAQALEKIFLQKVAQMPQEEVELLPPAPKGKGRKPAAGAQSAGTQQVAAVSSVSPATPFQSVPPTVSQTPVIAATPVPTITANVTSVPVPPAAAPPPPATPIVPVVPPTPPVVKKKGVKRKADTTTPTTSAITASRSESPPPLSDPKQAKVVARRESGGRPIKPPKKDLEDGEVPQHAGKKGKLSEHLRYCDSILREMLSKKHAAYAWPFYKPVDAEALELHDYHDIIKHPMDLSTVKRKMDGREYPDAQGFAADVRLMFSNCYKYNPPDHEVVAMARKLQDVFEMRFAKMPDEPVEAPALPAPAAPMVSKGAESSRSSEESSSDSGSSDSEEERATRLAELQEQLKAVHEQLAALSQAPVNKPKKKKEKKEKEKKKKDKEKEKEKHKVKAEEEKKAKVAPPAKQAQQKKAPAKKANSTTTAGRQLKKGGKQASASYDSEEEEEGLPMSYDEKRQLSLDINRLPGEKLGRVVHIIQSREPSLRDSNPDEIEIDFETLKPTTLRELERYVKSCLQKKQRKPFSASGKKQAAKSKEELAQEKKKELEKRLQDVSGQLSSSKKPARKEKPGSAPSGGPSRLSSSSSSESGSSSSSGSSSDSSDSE
Sequence of 5-hydroxytryptamine receptor 3A (Homo sapiens) (P46098 whole entry): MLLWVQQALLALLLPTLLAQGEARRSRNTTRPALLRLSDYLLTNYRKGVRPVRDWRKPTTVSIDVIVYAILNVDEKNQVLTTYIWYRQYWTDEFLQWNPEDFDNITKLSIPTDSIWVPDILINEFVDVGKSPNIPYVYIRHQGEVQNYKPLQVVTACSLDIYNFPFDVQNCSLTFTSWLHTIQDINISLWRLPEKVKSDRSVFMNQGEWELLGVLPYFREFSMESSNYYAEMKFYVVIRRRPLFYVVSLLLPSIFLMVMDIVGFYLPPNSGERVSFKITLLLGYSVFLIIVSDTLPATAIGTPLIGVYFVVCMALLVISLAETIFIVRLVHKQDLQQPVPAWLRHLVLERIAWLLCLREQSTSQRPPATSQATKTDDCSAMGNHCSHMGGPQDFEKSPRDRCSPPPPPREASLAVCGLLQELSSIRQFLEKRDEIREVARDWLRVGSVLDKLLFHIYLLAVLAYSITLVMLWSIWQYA
Sequence of Sodium-dependent serotonin transporter (Homo sapiens) (P31645 whole entry, looked up): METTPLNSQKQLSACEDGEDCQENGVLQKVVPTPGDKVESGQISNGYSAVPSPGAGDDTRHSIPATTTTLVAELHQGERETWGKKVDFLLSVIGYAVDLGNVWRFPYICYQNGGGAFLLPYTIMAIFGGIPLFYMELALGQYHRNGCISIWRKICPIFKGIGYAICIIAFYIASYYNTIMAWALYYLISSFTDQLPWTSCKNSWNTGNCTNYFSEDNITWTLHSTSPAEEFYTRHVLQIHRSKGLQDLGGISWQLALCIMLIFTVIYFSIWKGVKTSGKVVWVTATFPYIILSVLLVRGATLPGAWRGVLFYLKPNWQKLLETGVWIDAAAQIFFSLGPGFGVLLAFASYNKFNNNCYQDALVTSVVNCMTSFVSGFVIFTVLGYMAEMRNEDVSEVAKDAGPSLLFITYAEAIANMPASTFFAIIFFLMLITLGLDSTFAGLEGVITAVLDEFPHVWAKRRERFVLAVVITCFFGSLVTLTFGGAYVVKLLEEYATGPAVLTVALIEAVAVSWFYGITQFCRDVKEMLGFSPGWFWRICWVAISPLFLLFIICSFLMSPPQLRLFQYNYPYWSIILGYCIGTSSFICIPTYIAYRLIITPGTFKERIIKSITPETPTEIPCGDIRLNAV
Sequence of Muscarinic acetylcholine receptor M1 (Homo sapiens) (P11229 whole entry): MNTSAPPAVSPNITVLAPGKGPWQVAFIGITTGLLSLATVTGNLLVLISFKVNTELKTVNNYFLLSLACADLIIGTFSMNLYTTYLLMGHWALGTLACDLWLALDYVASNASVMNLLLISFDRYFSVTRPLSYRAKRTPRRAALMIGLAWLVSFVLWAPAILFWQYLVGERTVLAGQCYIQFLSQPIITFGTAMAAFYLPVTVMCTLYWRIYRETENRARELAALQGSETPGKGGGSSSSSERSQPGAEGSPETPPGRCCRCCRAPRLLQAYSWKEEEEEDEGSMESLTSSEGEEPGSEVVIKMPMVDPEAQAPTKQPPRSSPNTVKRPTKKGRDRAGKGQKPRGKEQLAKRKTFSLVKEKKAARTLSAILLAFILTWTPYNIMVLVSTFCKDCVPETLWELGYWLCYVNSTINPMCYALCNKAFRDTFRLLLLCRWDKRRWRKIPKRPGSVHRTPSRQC
Sequence of Muscarinic acetylcholine receptor M2 (Homo sapiens) (P08172 whole entry): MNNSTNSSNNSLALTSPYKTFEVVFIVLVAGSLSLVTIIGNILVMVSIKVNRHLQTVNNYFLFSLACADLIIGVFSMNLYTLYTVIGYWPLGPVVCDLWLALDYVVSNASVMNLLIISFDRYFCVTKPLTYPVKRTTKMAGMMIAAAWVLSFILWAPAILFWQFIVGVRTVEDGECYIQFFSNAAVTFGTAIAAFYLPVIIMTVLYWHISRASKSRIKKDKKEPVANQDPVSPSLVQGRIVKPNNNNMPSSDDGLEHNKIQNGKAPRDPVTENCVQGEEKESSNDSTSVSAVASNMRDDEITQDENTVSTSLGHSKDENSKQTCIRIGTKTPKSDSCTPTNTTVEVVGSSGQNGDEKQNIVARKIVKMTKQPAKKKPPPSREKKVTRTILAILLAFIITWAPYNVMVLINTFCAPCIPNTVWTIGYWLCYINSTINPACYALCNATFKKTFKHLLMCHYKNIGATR

`CCn1cc(-c2cccc(C(F)(F)F)c2)c2sc(C(=N)NC3CCS(=O)(=O)CC3)cc2c1=O`: the pIC50 in series [1] was less than 4.30. Further, the “inhibition (INH)” value in series [2] was “Not Active”. The Papp in series [3] is 21 ×10⁻⁶ cm/s. The concentration in solution in [4] (solubility) was 359 µM (≈ 179 µg/mL). The outcome (in the series listed under Homo sapiens [5]; in [7]; in series [11]; in series [12]; in series [13]; in series [15]) was inactive. Moreover, in [17], the outcome was inactive. The inhibition entry (in the series listed under Homo sapiens [6]; in [8]; in [9]; in [10]; in series [14]; in series [16]) was “inactive” each time. Also, the inhibition entry in series [18], in series [19], in [20] and in series [21] was “inactive” throughout. Also, in series [22], the inhibition entry was “Active”.
